Data taken from PubChem BioAssay AID685 (PCMD, 2007).
Among all 30,000 compounds or so, about 80 (0.3%) were called active.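 Rule for the calls: active = mutant and wild-type yeast strains alike exhibit over 30% growth inhibition; inconclusive = a strain exceeds 50% while the second remains under 30%; inactive = the rest.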 The full list was thinned out, with actives kept by preference.

Test: S. cerevisiae growth inhibition, turbidity – wild-type and eIF2Bepsilon R284H mutant, A595, cytotoxicity control for eIF2B function restoration project, primary screen (AID 685);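 note: 0% = untreated cell controls and 100% = YPD media blanks without cells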
Details: 16 h, stronger effect = higher value, screened at 25 µM (by protocol)
Summary of the method: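 Test system: Wild-type and eIF2Bepsilon-R284H mutant S. cerevisiae, screened separately | Dosing: Single 25 µM compound dose in 0.2% DMSO | Schedule: 16 h compound exposure during growth at 30 °C | Detection: A595 turbidity | Evaluation: Growth inhibition (%) versus cell controls and blanks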

[1] = S. cerevisiae eIF2Bepsilon-R284H mutant growth

SMILES | growth inhibition [1] | growth inhibition (S. cerevisiae wild-type growth)
CC(C)(CNC(=O)c1cc(=O)[nH]c2ccccc12)N1CCOCC1 | -23.8% | -1.08% (inactive)
CN=C1SC(CC(=O)Nc2ccc(C(=O)O)cc2)C(=O)N1C (stereo not given) | 10.3% | 13.1% (inactive)
O=C(CSCc1ccccc1)N1CCc2ccccc21 | 9.38% | 14.7% (inactive)
CCOc1ccc(S(=O)(=O)NCCSc2ccccc2)cc1 | 12.5% | 10% (inactive)
Cc1cc(C)c2nc(NC(=O)C3CCCO3)sc2c1 (stereo not given) | 28.2% | 10.3% (inactive)
COc1ccc(CN(Cc2ccco2)S(=O)(=O)c2ccc(S(=O)(=O)N3CCCC3)cc2)cc1 | -2.56% | 16.6% (inactive)
CCn1nc(C)c(NC(=O)/C=C/c2ccc(OC)c(COc3ccc(Br)cc3)c2)c1C | 50% | 54.5% (active)
COC(=O)c1c(C)c(C)nc(N)c1C#N | -9.52% | -10.8% (inactive)
Cc1ccc(S(=O)(=O)N(c2cccc(C)c2)C2CCS(=O)(=O)C2)cc1 (stereo not given) | 0% | 8.71% (inactive)
CCCOc1ccc(C2NC(=O)NC(c3ccccc3)=C2C(C)=O)cc1OCC (stereo not given) | 7.89% | 4.64% (inactive)
CN(Cc1ccccc1)C(=O)COc1ccccc1 | 16.7% | 1.03% (inactive)
CC1CC2=C(CC1/C=N/NC(N)=S)C(C)(C)CCC2 (stereo not given) | 41.9% | 30% (active)
CCOC(=O)CSc1nc2ccc(C)cc2[nH]1 | 0% | -5.43% (inactive)
Cc1nnc(SCC(=O)Nc2ncc3c(n2)CC(C)(C)CC3=O)s1 | 10.3% | 35% (inactive)
CN1C(=O)C(CC(N)=O)N(NC(=O)c2ccc(Cl)cc2)C1=S (stereo not given) | 9.52% | 33.8% (inactive)
COc1ccc(O)c(C(=O)c2cnc3onc(C(C)C)c3c2)c1 | -10.5% | 8.18% (inactive)
CC(=O)c1cccc(NC(=O)Nc2ccc(C)cc2)c1 | 12.5% | -4.69% (inactive)
COc1ccc(-c2cc(C)nc3nc(N)nn23)cc1 | 13.3% | 1.72% (inactive)
OC(C#CCN1CCOCC1)(c1ccccc1)C1CCCCC1 (stereo not given) | 7.89% | 34.3% (inactive)
CCC(=O)N(Cc1ccccc1)c1ccccn1 | 15% | 1.54% (inactive)
COC(=O)c1ccccc1NC(=O)CN(Cc1ccc(Cl)cc1)S(C)(=O)=O | 6.98% | 4.14% (inactive)
N#Cc1c(/N=C/N2CCCC2)oc(-c2ccccc2)c1-c1ccccc1 | 7.69% | -15.7% (inactive)
O=C(NC(=O)c1ccccc1)NC(=O)c1ccccc1 | 5.26% | 12.5% (inactive)
COC(=O)c1cc(NC(=O)CC2C(=O)NCCN2C(=O)c2ccc(F)cc2)cc(C(=O)OC)c1 (stereo not given) | 14.3% | 3.33% (inactive)
CCN1CCCC1Cn1cnc2c([nH]c3cc(OC)ccc32)c1=O (stereo not given) | 8.7% | 10% (inactive)
COc1ccc(S(=O)(=O)NCc2ccc(C(=O)N(C)Cc3ccco3)cc2)cc1 | 6.06% | -4.07% (inactive)
CC(=NCc1ccco1)c1c(C(F)(F)F)[nH]n(-c2nc3ccccc3s2)c1=O | 7.61% | 34.2% (inactive)
O=C(CN1CCOCC1)Nc1ccccc1 | 12.8% | 11.2% (inactive)

SMILES | growth inhibition [1] | growth inhibition (S. cerevisiae wild-type growth)
O=C(CSc1n[nH]c(-c2cccnc2)n1)Nc1ccnc2ccccc12 | 7.69% | 1% (inactive)
CCOC(=O)N1CCN(C(=O)COc2ccc(Br)cc2)CC1 | 0% | 10.3% (inactive)
CCCCN1C(=O)/C(=C2/C=CC=CN2C)SC1=S | 18.9% | 21.5% (inactive)
CCOc1ccc(-c2nc(C)sc2CC(=O)O)cc1 | 14.9% | 16.7% (inactive)
CCOCCCNC(=O)C(NC(=O)CNC(=O)c1ccccc1)c1ccc(C)cc1 (stereo not given) | 0% | 1.25% (inactive)
CCCCOc1ccc(N(CC(=O)NCC2CCCO2)C(=O)CCC(=O)Nc2cc(C)ccn2)cc1 (stereo not given) | -6.45% | -28.3% (inactive)
Cc1[nH][nH]c(=O)c1C(c1ccc(-c2ccc(Cl)cc2)o1)c1c(C)[nH][nH]c1=O | 63% | 75.8% (active)
COc1ccc(CN2CCCCC2C)cc1OC (stereo not given) | 12.5% | 8.46% (inactive)
Cc1ccc(-c2noc(CSc3nnc(-c4ccncc4)n3-c3ccc(F)cc3)n2)cc1 | 11.6% | 17.6% (inactive)
COC(=O)c1ccc(/C=N\n2c(C)nnc2C)cc1 | -3.85% | -0.22% (inactive)
Cc1cc(NC(=O)CN2CCCC(C)C2)n(-c2nc3ccccc3s2)n1 (stereo not given) | -42.9% | -15.7% (inactive)
CCn1c(-c2ccoc2C)n[nH]c1=S | 22.8% | 21.4% (inactive)
Cc1cc(C)n(-c2ccc(Cl)c(C(=O)O)n2)n1 | -10% | 22.7% (inactive)
CC(=O)OC(C(=O)NC1CCCCC1)c1ccccc1 (stereo not given) | 0% | 11% (inactive)
COC(=O)COc1ccc(S(=O)(=O)N2CCOCC2)cc1 | 0% | -24.2% (inactive)
Cc1cccn2c(=O)c(/C=C(\C#N)S(=O)(=O)c3ccc(Cl)cc3)c(N3CCC(C(N)=O)CC3)nc12 | 0% | 7.31% (inactive)
COC(=O)c1ccc(S(=O)(=O)c2ccc(C(=O)OC)s2)s1 | -35.1% | -57.5% (inactive)
COC(=O)c1ccc(Cc2ccccc2)o1 | 19.4% | 10% (inactive)
CCOC(=O)c1ccc(N2C(=O)CC(Sc3nc(O)c(CC)c(=O)[nH]3)C2=O)cc1 (stereo not given) | 0% | -8% (inactive)
CC(C)C[C@@H](N)c1nnc(SCC(=O)c2ccc(Cl)cc2)o1 | -4.76% | -22.1% (inactive)
Cc1ccc(N2C(=O)CC(Sc3ncn[nH]3)C2=O)cc1 (stereo not given) | 23.8% | 1.62% (inactive)
O=C(O)CCC(=O)NCc1ccc(C(=O)O)cc1 | 16.7% | 9.62% (inactive)
CCN(c1ccccc1)S(=O)(=O)c1ccc(C(=O)Nc2nccs2)cc1 | 0% | 18.7% (inactive)
CCCCN(CC)CCNC(=O)c1[nH]c(C)c(C(C)=O)c1C | 17.6% | 11.2% (inactive)
CC(c1ccco1)N(C(=O)COc1ccccc1[N+](=O)[O-])c1ccccn1 (stereo not given) | -23.8% | -11% (inactive)
CCOc1ccc(S(=O)(=O)Nc2ccc(S(=O)(=O)Nc3cc(OC)ccc3OC)cc2)cc1 | 6.38% | 5.67% (inactive)
CCN(CC)C(=O)CSc1nnc(C2CCCCC2)o1 | 6.82% | 9.66% (inactive)
